ChEMBL document CHEMBL1155982 (Bioorg Med Chem Lett, 2009)

Tests used:
[1] = Intrinsic cytotoxicity against human MES-SA/Dx5 cells; assay type: functional
Summary of the method: (§1)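 MES-SA/DX5 (P-gp-overexpressing human sarcoma) cells seeded at 1.2 × 10⁴ cells/well and incubated 24 h at 37 °C. They were then exposed for 60 h to varying concentrations of test compound, with or without 100 nM Taxol. Survival was read by Cell Counting Kit-8, and GI₅₀/EC₅₀ were taken from the concentration series.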

Cytochrome P450 3A4 = Cytochrome P450 3A4 (Homo sapiens, UniProt P08684); assay: Inhibition of human CYP3A4; assay type: ADME
Chain of Cytochrome P450 3A4 (P08684 whole entry): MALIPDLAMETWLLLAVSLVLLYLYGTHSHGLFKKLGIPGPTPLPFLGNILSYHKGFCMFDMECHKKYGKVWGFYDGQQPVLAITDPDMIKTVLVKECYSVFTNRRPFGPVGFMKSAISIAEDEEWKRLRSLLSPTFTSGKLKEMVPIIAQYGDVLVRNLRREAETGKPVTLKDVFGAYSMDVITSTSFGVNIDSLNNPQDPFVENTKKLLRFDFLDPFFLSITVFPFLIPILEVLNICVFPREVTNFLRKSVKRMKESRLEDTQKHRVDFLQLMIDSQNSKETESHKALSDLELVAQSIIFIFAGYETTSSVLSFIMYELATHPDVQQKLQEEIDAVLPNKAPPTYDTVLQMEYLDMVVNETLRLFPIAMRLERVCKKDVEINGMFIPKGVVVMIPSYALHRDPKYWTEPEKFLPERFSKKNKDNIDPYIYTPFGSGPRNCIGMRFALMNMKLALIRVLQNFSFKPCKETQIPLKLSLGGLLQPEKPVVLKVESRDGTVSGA

[2] = Cytotoxicity against human MES-SA/Dx5 cells; assay type: functional, cell-based; summary of the method: as §1

SMILES | GI50 [1] [µM] | IC50 (Cytochrome P450 3A4) [µM] | IC50 [2] [µM]
COC(=O)c1cccc(NC(=O)COc2ccc(C34CC5CC(CC(C(N)=O)(C5)C3)C4)cc2)c1 | 14.3 |  | 
COC(=O)c1cccc(NC(=O)COc2ccc(C34CC5CC(CC(C(=O)N6CCc7cc(OC)c(OC)cc7C6)(C5)C3)C4)cc2)c1 | > 20 |  | 
COC(=O)c1cccc(NC(=O)COc2ccc(C34CC5CC(CC(C(=O)NCCN(C)C)(C5)C3)C4)cc2)c1 | > 20 |  | 
COC(=O)c1cccc(NC(=O)COc2ccc(C34CC5CC(CC(C(=O)N6CCN(Cc7ccc(F)cc7)CC6)(C5)C3)C4)cc2)c1 | > 20 |  | 
COC(=O)c1cccc(NC(=O)COc2ccc(C34CC5CC(CC(C(=O)N6CCN(Cc7cccc(OC)c7)CC6)(C5)C3)C4)cc2)c1 | 13.2 | 0.82 | 
COC(=O)c1cccc(NC(=O)COc2ccc(C34CC5CC(CC(C(=O)NCc6ccc(OC)c(OC)c6)(C5)C3)C4)cc2)c1 | > 20 |  | 
COC(=O)c1cccc(NC(=O)COc2ccc(C34CC5CC(CC(C(=O)N6CCN(Cc7ccc(C(F)(F)F)cc7)CC6)(C5)C3)C4)cc2)c1 | > 20 | 2.03 | 
COC(=O)c1cccc(NC(=O)COc2ccc(C34CC5CC(CC(C(=O)Nc6ccc(C(C)(C)C)cc6)(C5)C3)C4)cc2)c1 | > 20 |  | 
COC(=O)c1cccc(NC(=O)COc2ccc(C34CC5CC(CC(C(=O)N6CCN(Cc7ccc(OC)cc7)CC6)(C5)C3)C4)cc2)c1 | 14 | 0.89 | 
COc1cc2c(cc1OC)CN(C(=O)C13CC4CC(C1)CC(c1ccc(OCC(=O)Nc5cccc(C#N)c5)cc1)(C4)C3)CC2 | > 20 | > 5 | 
COC(=O)c1ccccc1NC(=O)COc1ccc(C23CC4CC(CC(C(=O)N5CCc6cc(OC)c(OC)cc6C5)(C4)C2)C3)cc1 | > 20 | 3.79 | 
COC(=O)c1ccc(NC(=O)COc2ccc(C34CC5CC(CC(C(=O)N6CCc7cc(OC)c(OC)cc7C6)(C5)C3)C4)cc2)cc1 | 14.3 |  | 
COc1cc2c(cc1OC)CN(C(=O)C13CC4CC(C1)CC(c1ccc(OCC(=O)Nc5cccc(C(N)=O)c5)cc1)(C4)C3)CC2 | 16.3 |  | 
COc1cc2c(cc1OC)CN(C(=O)C13CC4CC(C1)CC(c1ccc(OCC(=O)Nc5cccc(C(=O)NCc6ccco6)c5)cc1)(C4)C3)CC2 | > 20 |  | 
COc1cc2c(cc1OC)CN(C(=O)C13CC4CC(C1)CC(c1ccc(OCC(=O)Nc5cccc(C(F)(F)F)c5)cc1)(C4)C3)CC2 | 12.1 |  | 
COc1cc2c(cc1OC)CN(C(=O)C13CC4CC(C1)CC(c1ccc(OCC(=O)Nc5cccc6cccnc56)cc1)(C4)C3)CC2 | > 20 |  | 
COC(=O)c1cccc(NC(=O)COc2ccc(C34CC5CC(CC(C(=O)OCc6ccccc6)(C5)C3)C4)cc2)c1 | > 20 |  | 
COc1ccc(CCN(C)CCCC(C#N)(c2ccc(OC)c(OC)c2)C(C)C)cc1OC (stereo not given) | > 20 |  | 
CC(=O)O[C@H]1C(=O)[C@@]2(C)[C@H]([C@H](OC(=O)c3ccccc3)[C@]3(O)C[C@H](OC(=O)[C@H](O)[C@@H](NC(=O)c4ccccc4)c4ccccc4)C(C)=C1C3(C)C)[C@]1(OC(C)=O)CO[C@@H]1C[C@@H]2O [PACLITAXEL] | 7.54 |  | 7.54
